From PMC5992016 (Movement disorders : official journal of the Movement …, 2018)
Where a name gives a salt, the structure may show the parent alone.

How the values were obtained:
[1] = tested on: AIMs (abnormal involuntary movements) in rodents; details: cited from earlier work; for effect on AIMs in rodents: inhibitor of PDEs 5, 6 and 9
[2] = tested on: hand movement speed in MPTP-treated macaques; assay: Acute co-administration with s.c. L-Dopa: Klüver board test; format: in vivo, Macaca fascicularis
[3] = tested on: L-Dopa-induced dyskinesias in MPTP-treated macaques; assay: Acute co-administration with s.c. L-Dopa: LID scores; format: in vivo, Macaca fascicularis; details: L-Dopa optimal dose s.c.; amantadine 5 or 10 mg/kg s.c.
In short: (§1)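 Used MPTP macaques (3 male, 2 female) on oral carbidopa/levodopa maintenance. Optimal s.c. L-Dopa methyl ester dose (MDS reduction 50–75%) was set per animal, with benserazide at one quarter. Amantadine or test compound (DMSO/cremophor) or vehicle was given s.c. just before. Blinded live and video scoring ran off-state, then from 30 min every 20 min. Part II: peak (50 min) and summed total. Part I: MDS AUC. Triplicate runs were averaged.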

[4] = tested on: parkinsonian motor disability in MPTP-treated macaques; assay: Acute co-administration with s.c. L-Dopa: motor disability scores; format: in vivo, Macaca fascicularis; details: amantadine 5 and 10 mg/kg s.c.
In short: as §1

SMILES: CCCOc1ccccc1-c1nc2nn[nH]c2c(=O)[nH]1 [zaprinast]
- effect on AIMs in rodents [1]: improves AIMs

SMILES: CCCOc1ccc(S(=O)(=O)N2CCN(CC)CC2)cc1-c1nc2c(CC)n(Cc3ccccn3)nc2c(=O)[nH]1 [UK343664]
- effect on AIMs in rodents [1]: improves AIMs

SMILES: NC12CC3CC(CC(C3)C1)C2 [amantadine, amantadine hydrochloride]
- movement speed (time) in KBT in the on state ([2]; L-Dopa optimal dose s.c., amantadine 10 mg/kg s.c.): increased
- movement speed (time) in KBT ([2]; L-Dopa suboptimal dose s.c., highest dose (MR1916 0.05 mg/kg, amantadine 10 mg/kg s.c.)): increased
- effect on LID compared with MR1916 [3]: similar
- effect on MDS in the on state ([4]; L-Dopa optimal dose s.c.): significantly increased MDS
- effect on MDS ([4]; L-Dopa suboptimal dose s.c.): reduced the beneficial effect of L-Dopa on MDS

SMILES: FC(F)(F)Cn1cc(-c2ccncc2)c(-c2ccc(OCc3ccc4ccccc4n3)cc2)n1 [TP-10]
- antidyskinetic effects in rodents ([1]; preliminary tests): antidyskinetic effects
